Measured values: ChEMBL document CHEMBL1255334
Calls of active or inactive are those of the source. The rule behind the calls is not given here.

Key:
Format in all cases: functional, organism-based
[1] = tested on: Mycobacterium tuberculosis; assay: Antibacterial activity against Mycobacterium tuberculosis containing PZase Ile(6)>Thr mutant assessed as at 100 mg/liter
How it was run: (§1)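 Clinical M. tuberculosis isolates first grown on Löwenstein-Jensen medium 3 to 4 weeks at 37°C. Radiometric BACTEC 460 test in acidified PZA test medium. Inoculum: ~McFarland 1 suspension grown in 12B medium until growth index (GI) >300. Paired vials per strain: drug-free control and PZA 100 mg/liter. Read when control GI reached 200. Resistant if PZA-vial GI >11% of control GI, susceptible if <9%.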

[2] = tested on: Mycobacterium tuberculosis; assay: Antibacterial activity against Mycobacterium tuberculosis containing PZase Gly(132)>Ala mutant assessed as at 100 mg/liter; how it was run: as §1
[3] = tested on: Mycobacterium tuberculosis; assay: Antibacterial activity against Mycobacterium tuberculosis containing PZase Thr(142)>Lys mutant assessed as at 100 mg/liter; how it was run: as §1
[4] = tested on: Mycobacterium tuberculosis; assay: Antibacterial activity against Mycobacterium tuberculosis containing PZase Val(125)>Asp mutant assessed as at 100 mg/liter; how it was run: as §1
[5] = tested on: Mycobacterium tuberculosis; assay: Antibacterial activity against Mycobacterium tuberculosis containing PZase Met(175)>Thr mutant assessed as at 100 mg/liter; how it was run: as §1
[6] = tested on: Mycobacterium tuberculosis; assay: Antibacterial activity against Mycobacterium tuberculosis containing PZase Phe(58)>Leu mutant assessed as at 100 mg/liter; how it was run: as §1
[7] = tested on: Mycobacterium tuberculosis; assay: Antibacterial activity against Mycobacterium tuberculosis containing PZase Pro(54)>Leu mutant assessed as at 100 mg/liter; how it was run: as §1
[8] = tested on: Mycobacterium tuberculosis; assay: Antibacterial activity against Mycobacterium tuberculosis containing PZase Leu(172)>Pro mutant assessed as at 100 mg/liter; how it was run: as §1
[9] = tested on: Mycobacterium tuberculosis; assay: Antibacterial activity against Mycobacterium tuberculosis containing PZase Ile(90)>Ser mutant assessed as at 100 mg/liter; how it was run: as §1
[10] = tested on: Mycobacterium tuberculosis; assay: Antibacterial activity against Mycobacterium tuberculosis containing PZase Thr(47)>Ala mutant assessed as at 100 mg/liter; how it was run: as §1
[11] = tested on: Mycobacterium tuberculosis; assay: Antibacterial activity against Mycobacterium tuberculosis containing PZase Val(155)>Gly mutant assessed as at 100 mg/liter; how it was run: as §1
[12] = tested on: Mycobacterium tuberculosis; assay: Antibacterial activity against Mycobacterium tuberculosis containing pncA gene with A(-11)>G mutation assessed as at 100 mg/liter; how it was run: as §1
[13] = tested on: Mycobacterium tuberculosis; assay: Antibacterial activity against Mycobacterium tuberculosis containing PZase Gly(132)>Ser mutant assessed as at 100 mg/liter; how it was run: as §1
[14] = tested on: Mycobacterium tuberculosis; assay: Antibacterial activity against Mycobacterium tuberculosis containing pncA gene with G insertion between nucleotide -33 and -32 assessed as at 100 mg/liter; how it was run: as §1
[15] = tested on: Mycobacterium tuberculosis; assay: Antibacterial activity against Mycobacterium tuberculosis containing PZase Val(125)>Phe mutant assessed as at 100 mg/liter; how it was run: as §1
[16] = tested on: Mycobacterium tuberculosis; assay: Antibacterial activity against Mycobacterium tuberculosis containing pncA gene with GG insertion between nt 391 and 392 assessed as at 100 mg/liter; how it was run: as §1
[17] = tested on: Mycobacterium tuberculosis; assay: Antibacterial activity against Mycobacterium tuberculosis containing pncA gene with C insertion between nucleotide -3 and -2 assessed as at 100 mg/liter; how it was run: as §1
[18] = tested on: Mycobacterium tuberculosis; assay: Antibacterial activity against Mycobacterium tuberculosis containing PZase with In-frame insertion between amino acids 148 and 149 assessed as at 100 mg/liter; how it was run: as §1
[19] = tested on: Mycobacterium tuberculosis; assay: Antibacterial activity against Mycobacterium tuberculosis containing pncA gene with C(174)>G mutation assessed as at 100 mg/liter; how it was run: as §1
[20] = tested on: Mycobacterium tuberculosis; assay: Antibacterial activity against Mycobacterium tuberculosis containing PZase Ser(67)>Pro mutant assessed as at 100 mg/liter; how it was run: as §1
[21] = tested on: Mycobacterium tuberculosis; assay: Antibacterial activity against Mycobacterium tuberculosis containing PZase Arg(123)>Pro mutant assessed as at 100 mg/liter; how it was run: as §1
[22] = tested on: Mycobacterium tuberculosis; assay: Antibacterial activity against Mycobacterium tuberculosis containing PZase His(51)>Gln mutant assessed as at 100 mg/liter; how it was run: as §1
[23] = tested on: Mycobacterium tuberculosis; assay: Antibacterial activity against Mycobacterium tuberculosis containing PZase Cys(138)>Tyr mutant assessed as at 100 mg/liter; how it was run: as §1
[24] = tested on: Mycobacterium tuberculosis; assay: Antibacterial activity against Mycobacterium tuberculosis containing PZase Pro(54)>Ser mutant assessed as at 100 mg/liter; how it was run: as §1
[25] = tested on: Mycobacterium tuberculosis; assay: Antibacterial activity against Mycobacterium tuberculosis containing PZase Trp(68)>Arg mutant assessed as at 100 mg/liter; how it was run: as §1
[26] = tested on: Mycobacterium tuberculosis; assay: Antibacterial activity against Mycobacterium tuberculosis containing PZase Ser(65)>Ser mutant assessed as at 100 mg/liter; how it was run: as §1
[27] = tested on: Mycobacterium tuberculosis; assay: Antibacterial activity against Mycobacterium tuberculosis containing PZase Ser(65)>Ser frameshift mutant assessed as at 100 mg/liter; how it was run: as §1
[28] = tested on: Mycobacterium tuberculosis; assay: Antibacterial activity against Mycobacterium tuberculosis containing PZase Tyr(103)>His mutant assessed as at 100 mg/liter; how it was run: as §1

NC(=O)c1cnccn1
Activity [1]: inactive | Activity [2]: inactive | Activity [3]: inactive | Activity [4]: inactive | Activity [5]: inactive | Activity [6]: inactive | Activity [7]: inactive | Activity [8]: inactive | Activity [9]: inactive | Activity [10]: inactive | Activity [11]: inactive | Activity [12]: inactive | Activity [13]: inactive | Activity [14]: Active | Activity [15]: inactive | Activity [16]: inactive | Activity [17]: Active | Activity [18]: inactive | Activity [19]: inactive | Activity [20]: inactive | Activity [21]: inactive | Activity [22]: inactive | Activity [23]: inactive | Activity [24]: inactive | Activity [25]: inactive | Activity [26]: Active | Activity [27]: inactive | Activity [28]: inactive
